Compound activity deposited in PubChem BioAssay by The Scripps Research Institute Molecular Screening Center.
UHRF1 binding: blocks human UHRF1 binding to methylated DNA; 370,000 tested, 0.75% active; UHRF1 binding to methylated oligo, TR-FRET; inhibition, % at 4.4 µM; Q96T88; AID 687016; in the data active = inhibition above about 21%;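 also: UHRF1 SRA domain binding a hemimethylated CpG hairpin DNA probe; 0% = median of test compound wells and 100% = reference inhibitor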
TCR-CD3 inh: human TCR-CD3 binding inhibition. 360,000 tested, 0.37% active. inhibition, % at 9.4 µM. TAMRA-labeled TCR probe fluorescence, biochemical. AID 651800;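 also: recombinant mutant TCR 2C K166C tagged with TAMRA read by polarization; 0% = receptor in buffer alone and 100% = receptor with positive control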
MBD2 DNA inh: MBD2-methylated oligo binding inhibition; Q9UBB5; TR-FRET, MBD2 binding to methylated oligonucleotide; inhibition, % at 4.4 µM; 370,000 tested, 0.31% active; in the data active = inhibition above about 13%
Target sequence (Q9UBB5 whole entry, looked up): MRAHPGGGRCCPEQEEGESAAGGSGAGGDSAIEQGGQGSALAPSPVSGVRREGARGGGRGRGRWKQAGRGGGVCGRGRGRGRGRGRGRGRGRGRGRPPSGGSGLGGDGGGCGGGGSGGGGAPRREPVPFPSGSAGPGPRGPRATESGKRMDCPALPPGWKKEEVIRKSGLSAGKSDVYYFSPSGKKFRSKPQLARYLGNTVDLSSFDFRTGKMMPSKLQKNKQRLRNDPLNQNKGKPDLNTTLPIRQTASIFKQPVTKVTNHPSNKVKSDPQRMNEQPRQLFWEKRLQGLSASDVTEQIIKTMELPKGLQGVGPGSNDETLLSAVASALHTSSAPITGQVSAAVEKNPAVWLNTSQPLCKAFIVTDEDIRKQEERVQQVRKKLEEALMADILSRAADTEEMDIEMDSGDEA
ARFGAP1 inhibitor: rat ARFGAP1 inhibition. Q62848. Arfgap1-stimulated ARF1 GTP hydrolysis, GDP FP detection. inhibition, % at 16.5 µM. 360,000 tested, 0.26% active. AID 651572;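 active = inhibition above a per-plate limit, mean inhibition of low control wells plus 3 SD, cut at about 25% in these data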;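 also: 0% = DMSO wells with enzyme and 100% = wells lacking Arfgap1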
Target sequence (Q62848 1-136 limits assumed): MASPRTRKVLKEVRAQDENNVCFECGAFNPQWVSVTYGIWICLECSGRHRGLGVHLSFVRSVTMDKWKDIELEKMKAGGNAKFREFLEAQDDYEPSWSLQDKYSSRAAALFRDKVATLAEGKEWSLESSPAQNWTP
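Material: truncated rat Arfgap1 GAP domain; Incubation: compound-enzyme preincubation 20 min, reaction 120 min, detection 60 min, 25 °C; Read-out: percent inhibition of Arfgap1-stimulated GTP hydrolysis; Technique: FP, GDP Alexa 633 tracer displaced from anti-GDP antibody, 620/688 nm; Controls: No-Arfgap1 wells (100%) versus DMSO full-reaction wells (0%); Replication: single well per compound.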
LEDGF integ inh: blocks HIV-1 LEDGF/p75-dependent DNA integration. TR-FRET IN-LEDGF/p75 DNA integration, Eu/Cy5. inhibition, % at 3.7 µM. 370,000 tested, 0.64% active. AID 743269;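 active = inhibition above the screen-wide mean plus 3 SD, cut at about 13% in these data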;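 also: signal is the Cy5 over europium emission ratio at 671 and 618 nm; 0% = plate median of compound wells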
ASAP1 inh: blocks human ASAP1-stimulated Arf1 GTP hydrolysis; Q9ULH1; GDP FP detection; inhibition, % at 16.5 µM; 360,000 tested, 0.19% active; in the data active = inhibition above about 25%;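 also: 0% = vehicle with enzyme and substrate and 100% = no enzyme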
BSA probe FL: interferes with TAMRA-BSA probe, flagging TCR-CD3 hits; shares compounds with TCR-CD3 inh; 1,200 tested, 10% active; AID 652035; inhibition, % at 9.4 µM; TAMRA-labeled BSA probe fluorescence counterscreen; in the data active = inhibition above about 23%;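 also: 0% = buffer low control and 100% = reference high control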
TCR-CD3 inh conf: TCR-CD3 interaction inhibition, confirmation; shares compounds with TCR-CD3 inh; TAMRA-labeled TCR probe fluorescence binding assay; inhibition, % at 9.4 µM; 1,200 tested, 48% active
* marks the source's active call; other numbers are inactive results. Sampled rows, rich in hits. Any-hit rate of the full collection: about 2%. Rule as the data show it, unless noted: active = inhibition above about 19%; inactive = the rest.

`O=C1CCCC(O)=C1N=Nc1c(Cl)cc(C(F)(F)F)cc1Cl` gave UHRF1 binding 2, TCR-CD3 inh 26*, MBD2 DNA inh 5, ARFGAP1 inhibitor -1, LEDGF integ inh -3, ASAP1 inh -8, BSA probe FL -7 and TCR-CD3 inh conf -3.
CCN1CCN(C(=O)C2CCN(S(=O)(=O)c3ccc(Br)cc3)CC2)CC1 was read as UHRF1 binding 3, TCR-CD3 inh 19*, MBD2 DNA inh 3, ARFGAP1 inhibitor 1, LEDGF integ inh 0, ASAP1 inh 6, BSA probe FL 3 and TCR-CD3 inh conf -3.
`OC(CNCC1CCCO1)Cn1c2ccc(Cl)cc2c2cc(Cl)ccc21` (stereo not given) gave UHRF1 binding -4, TCR-CD3 inh 5, MBD2 DNA inh 7, ARFGAP1 inhibitor 5, LEDGF integ inh -5 and ASAP1 inh -4.
Cc1ccc(C(=O)N2CCN(c3ccc(NC(=O)c4cc(C)cc(C)c4)cc3)CC2)cc1 was read as UHRF1 binding -1, TCR-CD3 inh 4, MBD2 DNA inh 0, ARFGAP1 inhibitor 3, LEDGF integ inh 1 and ASAP1 inh -1.
`C/C=C\C=C/C(=O)Nc1cccc(C2=NOC3(C2)C[C@H](C(N)=O)N(C(=O)CC)C3)c1` (stereo not given in full) gave UHRF1 binding -1, TCR-CD3 inh 4, MBD2 DNA inh -4, ARFGAP1 inhibitor 13, LEDGF integ inh -1 and ASAP1 inh -11.
`CCNc1ccc(C(=O)O)cc1N` gave UHRF1 binding -1, TCR-CD3 inh 23*, MBD2 DNA inh -1, ARFGAP1 inhibitor 8, LEDGF integ inh 0, ASAP1 inh -9, BSA probe FL 22 and TCR-CD3 inh conf 14.
Cc1ccc(CNC(=O)Cc2nc3nc(C)cc(C)n3n2)cc1 was read as UHRF1 binding 2, TCR-CD3 inh 6, MBD2 DNA inh -2, ARFGAP1 inhibitor -5, LEDGF integ inh -1 and ASAP1 inh 2.
`CSCCC(NC(=O)c1ccccc1Cl)C(=O)NNC(=O)c1ccccc1O` (stereo not given) gave UHRF1 binding -1, TCR-CD3 inh 29*, MBD2 DNA inh -3, ARFGAP1 inhibitor 12, LEDGF integ inh -7, ASAP1 inh 10, BSA probe FL -4 and TCR-CD3 inh conf 18.
For CN(Cc1ccc2c(c1)CCCN2C)C(=O)[C@H]1O[C@@H](n2ccc(=O)[nH]c2=O)[C@H](O)[C@@H]1O the results were UHRF1 binding -1, TCR-CD3 inh 1, MBD2 DNA inh 0, ARFGAP1 inhibitor 9, LEDGF integ inh -3 and ASAP1 inh 6.
For Nc1cc(=O)[nH]c(SCC(=O)Nc2cc(Cl)cc(Cl)c2)n1 the results were UHRF1 binding -2, TCR-CD3 inh -3, MBD2 DNA inh 3, ARFGAP1 inhibitor -5, LEDGF integ inh 1 and ASAP1 inh 7.
`COc1cc(C(=O)Nc2ccccc2NC(=O)c2cc(OC)c(OC)c(OC)c2)cc(OC)c1OC` gave UHRF1 binding -4, TCR-CD3 inh 2, MBD2 DNA inh 0, ARFGAP1 inhibitor 16, LEDGF integ inh 2 and ASAP1 inh 1.
`O=c1c2ccccc2nnn1Cc1ccccc1Cl` gave UHRF1 binding -2, TCR-CD3 inh 2, MBD2 DNA inh 5, ARFGAP1 inhibitor 9, LEDGF integ inh -5 and ASAP1 inh -4.
COC(=O)[C@]12CCCCC=C1N(Cc1cccc3ccccc13)C(=O)[C@H](CC(=O)N1CCC(c3ccccc3)CC1)C2 was read as UHRF1 binding -1, TCR-CD3 inh -7, MBD2 DNA inh -3, ARFGAP1 inhibitor 0, LEDGF integ inh 2 and ASAP1 inh 1.
Screening CCCSCCCNC(=O)Cn1c(=O)c2cccn2c2ccccc21 returned UHRF1 binding 3, TCR-CD3 inh -6, MBD2 DNA inh 0, ARFGAP1 inhibitor 0, LEDGF integ inh 4 and ASAP1 inh 7.
Screening CC(C)NC(=O)N[C@@H]1C[C@@H]2O[C@@H](CO)CC[C@@H]2O[C@@H]1CCc1ccc(-c2ccccc2F)cc1 returned UHRF1 binding 5, MBD2 DNA inh 3 and LEDGF integ inh 0.
For COc1ccc([N+](=O)[O-])cc1NC(=S)NC(NC(=O)C(c1ccccc1)c1ccccc1)C(Cl)(Cl)Cl (stereo not given) the results were UHRF1 binding 4, TCR-CD3 inh 74*, MBD2 DNA inh -3, ARFGAP1 inhibitor -7, LEDGF integ inh -4, ASAP1 inh 19, BSA probe FL 33* and TCR-CD3 inh conf 59*.
CC(=O)Nc1cccc(-c2ccnc3c2CC(C)(C(=O)Nc2cccc(Oc4ccccc4)c2)O3)c1 (stereo not given) was read as UHRF1 binding 1, TCR-CD3 inh 3, MBD2 DNA inh -4, ARFGAP1 inhibitor 9, LEDGF integ inh -1 and ASAP1 inh 8.
Screening O=C(CSc1nc2cc(Cl)ccc2c(=O)n1Cc1ccco1)Nc1ccc(S(=O)(=O)N2CCOCC2)cc1 returned UHRF1 binding 1, TCR-CD3 inh 20*, MBD2 DNA inh 0, ARFGAP1 inhibitor -3, LEDGF integ inh -1, ASAP1 inh -5, BSA probe FL 13 and TCR-CD3 inh conf 26*.
For COCCNc1oc(-c2ccc(Cl)cc2)nc1C#N the results were UHRF1 binding 3, TCR-CD3 inh 19*, MBD2 DNA inh 1, ARFGAP1 inhibitor 10, LEDGF integ inh -1, ASAP1 inh 0, BSA probe FL 0 and TCR-CD3 inh conf -1.
Screening CCN1CCN(C(=O)Cn2ncc3c2-c2ccccc2OC3)CC1 returned UHRF1 binding 5, TCR-CD3 inh 0, MBD2 DNA inh 1, ARFGAP1 inhibitor 8, LEDGF integ inh -2 and ASAP1 inh 1.
For COc1ccc(N(CC(=O)Nc2ccc(F)c(F)c2)S(=O)(=O)c2c(C)n[nH]c2C)cc1 the results were UHRF1 binding -1, TCR-CD3 inh 28*, MBD2 DNA inh 4, ARFGAP1 inhibitor 2, LEDGF integ inh 2, ASAP1 inh 14, BSA probe FL 0 and TCR-CD3 inh conf 3.
`O=C(COC(=O)/C=C/c1cccc(Cl)c1)NC1CC1` gave UHRF1 binding 10, TCR-CD3 inh -1, MBD2 DNA inh -2, ARFGAP1 inhibitor 3, LEDGF integ inh 1 and ASAP1 inh 0.
CCOc1cccc(/C=N/NC(=S)Nc2ccccc2[N+](=O)[O-])c1O was read as UHRF1 binding -9, TCR-CD3 inh 31*, MBD2 DNA inh 1, ARFGAP1 inhibitor 0, LEDGF integ inh -2, ASAP1 inh 2, BSA probe FL -4 and TCR-CD3 inh conf 15.
